Compound activity as filed in PubChem.
Beta apoptosis: beta cell apoptosis inhibition. protection from apoptosis, % (no concentration beside the values). INS-1E cytokine-induced death, ATP luminescence, 48 h; percent of positive-control rescue, neutral wells zero. 300,000 compounds, 0.8% hits. AID 435005;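 active means Every replicate reaches about 75%, or at least half do and their mean reaches it too, limit read from the data; inconclusive means At least half of replicates reach the limit but their mean does not; inactive means Under half of replicates reach the limit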;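 further: 0% = cytokine-treated negative control wells and 100% = positive control rescue; higher means more ATP so stronger rescue from cytokine killing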
CSC inhib: cancer stem cell inhibition. cancer stem cell-like cells viability, luminescence. AID 2717. 300,000 compounds, 1.1% hits. inhibition, % at 7.5 µM; in the data active means inhibition above about 75%; inconclusive means no clear call, values can overlap the other calls; tested in HMLE shEcad cells
NALP3 yeast inh: NALP3 inhibition in yeast; Yeast reconstituted NLRP3/ASC/caspase-1, beta-gal luminescence, 24 h; inhibition, % at 10 µM; 330,000 compounds, 0.39% hits; AID 2825;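 active means inhibition of 50% or more; inactive means inhibition below 50%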;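 further: plate controls were induced DMSO wells for no effect and uninduced yeast grown without galactose for full effect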
T cruzi inh: blocks replication of Trypanosoma cruzi; AID 1885; T. cruzi beta-gal in NIH3T3, luminescence, 90 h; 300,000 compounds, 1.4% hits; inhibition, % (no concentration beside the values);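 active means mean inhibition across valid replicates above about 55%, limit read from the data; inconclusive means mean below that limit but half or more replicates reach it; inactive means mean below it, under half of replicates reach it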;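 further: signal also drops with host cell toxicity which is not excluded here; 0% = plate median of DMSO wells and 100% = zero luminescence signal; higher percent means less beta-gal luminescence so fewer parasites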
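System – NIH/3T3 host cells with β-galactosidase reporter T. cruzi · Doses – single 50 nL compound addition per well in DMSO · Reagent – 5000 T. cruzi trypomastigotes/well · Medium – Low-serum DMEM with 2% FBS · Timing – ≥90 h infection period, 3 h prior cell attachment · Evaluation – parasite load inhibition, % · Technique – GalScreen luminescence, 60 min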
Calb FLC: C. albicans growth modulation with fluconazole. C. albicans CaCi-2 (fluconazole-resistant clinical isolate) + fluconazole, Alamar Blue growth, 48 h. growth inhibition, % (test concentration not listed). 300,000 compounds, 0.57% hits;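 active means growth inhibition above about 58% in most replicates, limit read from the data, passing the limit was not always enough; inconclusive means exactly half the replicates above a set limit; inactive means most replicates below a set limit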;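 further: all wells also contain fluconazole at 8 µg/ml as a sub-toxic cotreatment; 0% = median of DMSO wells and 100% = median of geldanamycin control wells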
Mdm2-MdmX inh: inhibitors of human Mdm2/MdmX interaction; O15151+Q00987; 330,000 compounds, 3% hits; AID 485346; SaOS-2 split-luciferase Mdm2/MdmX complementation, luminescence; inhibition, % at 8 µM;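 active means inhibition of at least 50% at 8 µM in the primary screen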
Target sequence (O15151 whole entry, looked up): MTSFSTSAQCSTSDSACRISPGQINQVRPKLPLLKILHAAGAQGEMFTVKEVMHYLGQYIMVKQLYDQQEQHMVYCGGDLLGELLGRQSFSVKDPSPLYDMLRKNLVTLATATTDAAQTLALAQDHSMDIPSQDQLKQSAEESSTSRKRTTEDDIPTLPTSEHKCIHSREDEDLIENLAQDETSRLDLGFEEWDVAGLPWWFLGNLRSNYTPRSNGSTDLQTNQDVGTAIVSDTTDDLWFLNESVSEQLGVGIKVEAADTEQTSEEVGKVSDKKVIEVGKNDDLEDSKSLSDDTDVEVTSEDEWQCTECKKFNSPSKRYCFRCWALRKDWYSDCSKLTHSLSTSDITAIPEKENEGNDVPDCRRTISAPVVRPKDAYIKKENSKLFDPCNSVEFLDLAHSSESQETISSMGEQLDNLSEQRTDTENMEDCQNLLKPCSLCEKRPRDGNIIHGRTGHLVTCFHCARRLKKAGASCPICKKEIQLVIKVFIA
Target sequence (Q00987 whole entry, looked up): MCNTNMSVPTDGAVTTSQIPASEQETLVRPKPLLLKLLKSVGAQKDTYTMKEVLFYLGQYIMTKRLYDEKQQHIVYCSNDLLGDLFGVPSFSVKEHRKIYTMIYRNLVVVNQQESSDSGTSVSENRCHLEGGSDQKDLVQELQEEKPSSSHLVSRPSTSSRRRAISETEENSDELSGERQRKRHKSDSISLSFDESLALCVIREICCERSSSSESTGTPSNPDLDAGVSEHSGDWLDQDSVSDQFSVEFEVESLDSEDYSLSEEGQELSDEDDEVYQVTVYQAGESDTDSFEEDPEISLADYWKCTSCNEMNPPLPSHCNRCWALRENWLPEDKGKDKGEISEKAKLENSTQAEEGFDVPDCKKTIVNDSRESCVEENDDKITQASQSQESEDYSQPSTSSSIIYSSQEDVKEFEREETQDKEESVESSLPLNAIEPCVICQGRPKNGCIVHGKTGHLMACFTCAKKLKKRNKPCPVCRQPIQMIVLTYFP
Active calls of the source: *; ? = inconclusive; · = not tested or not shown. Sampled rows, rich in hits. Any-hit rate of the full collection: about 5.3%.

SMILES	Beta apoptosis	CSC inhib	NALP3 yeast inh	T cruzi inh	Calb FLC	Mdm2-MdmX inh
O=C(NCCS(=O)(=O)c1ccc(Br)cc1)c1ccc(Cl)cc1Cl	0	-7	14	-5	11	15
Cn1cccc1CC(=O)NNC(=S)Nc1ccccc1Cl	3	-17	27	0	0	19
O=C(c1cc(COc2ccc3ncccc3c2)on1)N1CCC(O)CC1	·	-7	4	-29	-2	1
Cn1nc([N+](=O)[O-])nc1Oc1ccccc1	·	·	10	79*	-8	-11
O=[N+]([O-])c1cc(Cc2ccccc2)cc(C=Nc2ccc(N3CCOCC3)cc2)c1O	-1	52	·	32	-8	·
O=C(/C=C/c1cc(Br)ccc1O)c1ccco1	10	?	32	-20	93*	18
Cc1cc(OC(C)C(=O)NCCc2c[nH]c3ccccc23)c2c(C)cc(=O)oc2c1 (configuration not stated)	6	-3	3	23	-9	-2
N#CC1=C(SCC(=O)c2ccc(Br)cc2)NC2=C(C(=O)CCC2)C1c1ccco1 (configuration not stated)	·	91*	7	·	·	41
O=C(CN1CCN(c2ccccc2F)CC1)Nc1nnc(C(F)(F)F)s1	3	1	11	2	86*	-6
CCOC(=O)/C(=N/Nc1ccccc1)c1csc(Nc2ccccc2)n1	16	107*	14	62*	-27	44
SC(COCc1ccccc1)CN1CCN(Cc2ccc3c(c2)OCO3)CC1 (configuration not stated)	6	34	20	55*	1	4
CCc1ccc(-c2cc(C)no2)cc1S(=O)(=O)NCc1ccc(OC)c(OC)c1	-7	-1	10	6	-5	-15
CCn1c(Cc2cccs2)nnc1SCC(=O)NC1CC1	3	-3	11	-6	4	24
COc1cc(/C=C(/C#N)c2ccccc2F)ccc1OCc1ccccc1	-2	116*	7	33	4	1
O=c1c2c3c(sc2n(CCN2CCCC2)c(=O)n1Cc1ccco1)CCCCC3	·	-17	15	57*	36	1
O=C(CC1COc2ccccc2O1)NCc1ccccc1 (configuration not stated)	-4	-12	20	10	-19	10
COc1ccc(C2=Nn3c(nnc3C3CCCCC3)SC2)cc1OC	-9	-10	7	7	3	49
COc1ccc(NS(=O)(=O)c2ccc(O)c(NC(=O)c3ccc(S(=O)(=O)N4CCCC4)cc3)c2)cc1	-4	-2	-3	-11	13	8
Cc1ccc(CN2CCN(Cc3cccc4c3OCO4)CC2CCO)cc1 (configuration not stated)	12	21	34	90*	-28	6
CCC(=O)Nc1ccc2nc(C3CC3)n(Cc3ccc(C(C)(C)C)cc3)c(=O)c2c1	7	11	8	58*	6	-6
COC(=O)CSc1ncnc2c1cnn2Cc1ccccc1	-12	-18	4	5	9	23
Cc1cccc(-n2nc(C(=O)c3ccco3)cc(-c3nc4ccccc4[nH]3)c2=N)c1	30	19	4	54	97*	26
COc1ccc(S(=O)(=O)N(C(=O)c2ccco2)c2cc3sc(=O)oc3c3ccccc23)cc1	98*	62	-5	-10	23	47
COc1c(OC(C)=O)ccc(/C=C/c2ccc3cccc(OCc4ccccc4)c3n2)c1[N+](=O)[O-]	3	87*	5	10	-2	50
Cc1ccc2nc(NC(=O)c3ccccc3F)sc2c1	·	15	24	11	-7	-143
SMILES	Beta apoptosis	CSC inhib	NALP3 yeast inh	T cruzi inh	Calb FLC	Mdm2-MdmX inh
C=CCN1C(=O)c2cccc3c(Br)ccc(c23)C1=O	0	-6	-8	-14	14	10
COc1ccc(S(=O)(=O)NC(CC(=O)NCc2ccc3c(c2)OCO3)c2ccco2)cc1 (configuration not stated)	1	12	8	25	2	1
CCOc1ccc(OCc2cccc(C(=O)Nc3ccc(CN4CCCCC4)cc3)c2)cc1	19	79*	26	26	-1	46
CS(=O)(=O)N(CC(=O)Nc1cc(Cl)ccc1Cl)c1ccccc1	-3	·	13	3	-1	-7
Cc1cc(N/N=C2\CC(C)CC(C)(C)C2)nc2ccccc12 (configuration not stated)	6	26	4	45	87*	30
COc1ccc(CN2CCN(Cc3ccc(C)cc3)CC2)c(OC)c1	-2	16	22	57*	-4	-4
CCC(C)(C)NC(=O)C(c1cccn1C)N(C(=O)Cn1nnc2ccccc21)c1ccc(NC(C)=O)cc1 (configuration not stated)	·	-9	12	7	-3	20
Cc1cccc(NC(=O)NCC(c2cccnc2)N2CCOCC2)c1 (configuration not stated)	-1	19	9	-8	4	14
CCn1c(=O)c(C(=O)NCCc2ccccc2)c(O)c2ccccc21	-2	95*	25	22	31	28
CCOC(=O)N1CCN(C(=O)Cc2ccc(Cl)cc2)CC1	-8	1	10	3	1	-34
COC(=O)c1nn(-c2ccc(OC)cc2)c(=O)c2c(N)sc(C)c12	0	-5	7	-6	13	-1
CCC(=O)NC(=S)Nc1ccc(NC(=S)NC(=O)c2ccccc2)cc1	·	·	·	61*	26	·
Cc1ccc(C)c(NS(=O)(=O)c2cc(C(=O)N3CCc4ccccc4C3)ccc2Cl)c1	1	18	8	56*	-11	28
O=C(O)c1nn(CCOc2cccc(Cl)c2)c(=O)c2ccccc12	-3	9	20	-7	0	-28
Cc1ccc(SCCC(=O)NCCSCc2ccco2)cc1	-3	9	25	-3	-25	-30
COc1cccc(NC(=O)CN(C)C(=O)c2sc3cc(Cl)ccc3c2Cl)c1	1	27	21	7	·	-5
Cc1ccc2c(c1)OC(c1ccc3c(c1)OCCO3)CC2=O (configuration not stated)	-5	2	33	-6	-7	-9
O=C(NCC(c1cccnc1)N1CCN(c2ccc(F)cc2)CC1)c1ccco1 (configuration not stated)	-5	1	-3	60*	3	-30
COc1ccc(CC(=O)n2nc(-c3ccc(Cl)cc3)nc2NCc2ccco2)cc1	0	34	17	-8	2	20
Cc1cc(C)cc(C(=O)Nc2nnc(SCC(=O)N3CCCc4ccccc43)s2)c1	-10	75*	13	-10	-6	9
CNC(=O)C1C(=S)NC(N)=C(C#N)C1c1ccccc1 (configuration not stated)	15	112*	15	-20	-7	11
O=C(OCC(=O)N1CCN(S(=O)(=O)c2ccc(Cl)cc2)CC1)c1cc(Br)ccc1O	-1	·	10	-3	2	27
Cc1ccc(N=c2c([N+](=O)[O-])nn(-c3ccccc3)n2O)c(C)c1	·	·	4	53	-2	-78
O=C(Nc1sc2c(c1C(=O)c1ccc(Cl)cc1)CCCC2)c1cccnc1	4	·	8	34	84*	-1
O=C(CN1CCc2ccccc2C1)Nc1cc(S(=O)(=O)N2CCOCC2)ccc1N1CCCC1	1	-7	7	26	2	-1
